Data set [1] in a line: Thermal stability of the compound at 50 degC at 0.5 mg/ml after 10 days by LC-MS analysis. The format is physicochemical. The conditions noted are these: 240 h. In a few lines: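 Peptides dissolved in water at 0.5 mg/mL and held at 50 °C. After 10 days, aliquots were analysed by direct-injection LC-MS. Remaining peptide was expressed as a percentage of the corresponding peak before heating.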

Data set [2] deals with T1, Oxytocin receptor (Homo sapiens, UniProt P30559).
T1 sequence (P30559 whole entry): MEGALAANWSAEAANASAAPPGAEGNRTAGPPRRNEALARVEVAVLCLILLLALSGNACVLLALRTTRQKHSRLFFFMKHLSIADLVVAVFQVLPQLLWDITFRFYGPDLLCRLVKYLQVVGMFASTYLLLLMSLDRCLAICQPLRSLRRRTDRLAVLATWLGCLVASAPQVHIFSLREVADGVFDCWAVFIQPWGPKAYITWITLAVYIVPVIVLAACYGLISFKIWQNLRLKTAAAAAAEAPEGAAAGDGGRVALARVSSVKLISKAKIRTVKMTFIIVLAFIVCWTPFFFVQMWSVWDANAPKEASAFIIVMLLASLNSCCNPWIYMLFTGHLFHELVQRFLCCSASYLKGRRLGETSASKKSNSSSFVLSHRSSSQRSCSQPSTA
Nature of the data set: Antagonist activity at human mammary gland oxytocin receptor expressed in CHO cells assessed as inhibition of agonist-induced intracellular calcium flux preincubated for 20 mins followed by oxytocin addition measured for 5 mins by Fluo-4-AM dye based FLIPR assay. The format is functional, cell-based. In a few lines: (§1)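 CHO cells stably expressing the relevant human receptor, plated 24 h, loaded 60 min with 2 µM Fluo-4-AM and read on FLIPR. […] IC50 came from a variable-slope single-site competition fit of normalized fluorescence. At least 3 runs in duplicate.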
Background: Calcium assays in cells follow changes in intracellular calcium, usually with a dye or a luminescent sensor.

Data set [3] has as its target T2, Vasopressin V1b receptor (Homo sapiens, UniProt P47901).
T2 sequence (P47901 whole entry): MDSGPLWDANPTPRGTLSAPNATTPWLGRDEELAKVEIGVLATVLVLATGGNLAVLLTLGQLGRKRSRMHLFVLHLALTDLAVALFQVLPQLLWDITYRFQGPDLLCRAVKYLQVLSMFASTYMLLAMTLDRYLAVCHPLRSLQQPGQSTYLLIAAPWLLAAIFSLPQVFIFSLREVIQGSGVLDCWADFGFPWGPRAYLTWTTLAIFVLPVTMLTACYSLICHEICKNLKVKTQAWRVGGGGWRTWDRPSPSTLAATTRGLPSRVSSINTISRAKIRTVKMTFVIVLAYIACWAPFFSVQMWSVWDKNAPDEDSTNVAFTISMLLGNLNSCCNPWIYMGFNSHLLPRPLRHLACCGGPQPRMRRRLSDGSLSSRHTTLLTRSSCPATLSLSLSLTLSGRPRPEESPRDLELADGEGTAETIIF
In words: Displacement of [3H]AVP from human vasopressin V1b receptor expressed in HEK293 cell membrane after 1 hr by scintillation counting method. The class given is cell membranes.

The target in data set [4] is T3, Vasopressin V1a receptor (Homo sapiens, UniProt P37288). In words: Antagonist activity at human liver vasopressin V1a receptor expressed in CHO cells assessed as inhibition of agonist-induced intracellular calcium flux preincubated for 20 mins followed by AVP addition measured for 5 mins by Fluo-4-AM dye based FLIPR assay. The format is functional, cell-based. In a few lines: as §1
T3 sequence (P37288 whole entry): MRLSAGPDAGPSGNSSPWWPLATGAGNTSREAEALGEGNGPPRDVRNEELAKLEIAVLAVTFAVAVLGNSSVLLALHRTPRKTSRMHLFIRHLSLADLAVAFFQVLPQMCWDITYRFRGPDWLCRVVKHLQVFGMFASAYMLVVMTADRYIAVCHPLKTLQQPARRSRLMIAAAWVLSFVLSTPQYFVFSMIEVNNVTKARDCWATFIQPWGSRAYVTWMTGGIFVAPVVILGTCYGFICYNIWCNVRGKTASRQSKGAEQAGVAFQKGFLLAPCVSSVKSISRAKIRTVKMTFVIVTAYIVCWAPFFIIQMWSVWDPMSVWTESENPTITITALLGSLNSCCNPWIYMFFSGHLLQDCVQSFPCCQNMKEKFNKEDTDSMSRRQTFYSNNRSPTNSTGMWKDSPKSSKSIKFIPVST

Data set [5] addresses T3, Vasopressin V1a receptor. Nature of the data set: Displacement of [3H]AVP from human liver vasopressin V1a receptor expressed in HEK293 cell membrane after 1 hr by scintillation counting method. The class given is cell membranes. In a few lines: (§2)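 Membranes from transiently transfected HEK293 cells. Receptors were cloned from human liver (V1a) or kidney (V2) RNA. SPA assay with yttrium silicate beads in 50 mM Tris, 120 mM NaCl, 5 mM KCl, 2 mM CaCl2, 10 mM MgCl2. 4 nM [3H]AVP added, compound in 2% DMSO, 1 h at room temperature. Ki by Cheng-Prusoff. Three experiments in duplicate.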
Background: Loss of bound radioactivity is the signal in a displacement assay; it reports binding, not function.

In data set [6] the target is T1, Oxytocin receptor. In words: (§3) Agonist activity at human mammary gland oxytocin receptor expressed in CHO cells assessed as increase in intracellular calcium flux measured for 5 mins by Fluo-4-AM dye based FLIPR assay. The class given is functional, cell-based. A digest of the protocol:
(§4)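 Stably transfected CHO lines, one human receptor each, grown in F-12K with 10% FBS, geneticin 200 µg/mL, 37 °C, 10% CO2. Plated 50,000 cells/well for 24 h, then loaded 60 min with 2 µM Fluo-4-AM. Compound dilution series added on FLIPR and calcium signal recorded 5 min for agonist activity. Each compound tested at least 3 times in duplicate.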

Data set [7] addresses T4, Oxytocin receptor (Homo sapiens) (UniProt P30559).
T4 sequence (whole entry): T1 sequence (P30559 whole entry)
Described as §3. The format is functional, cell-based. A digest of the protocol: as §4

Data set [8] has as its target T2, Vasopressin V1b receptor. In words: Agonist activity at human vasopressin V1b receptor expressed in CHO cells assessed as increase in intracellular calcium flux measured for 5 mins by Fluo-4-AM dye based FLIPR assay. The class given is functional, cell-based.
The target of data set [9] is T1, Oxytocin receptor. In words: Displacement of [3H]OT from human mammary gland oxytocin receptor expressed in HEK293 cell membrane after 1 hr by scintillation counting method. The format is cell membranes. A digest of the protocol: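 Membranes from a stable HEK clone expressing human OTR cloned from mammary gland RNA. Filtration binding with 1 nM final [3H]OT in 50 mM Tris, 5 mM MgCl2, 0.1% BSA, pH 7.4, for 1 h at room temperature. GF/C filters, washed 5 times ice-cold. Ki by Cheng-Prusoff. Three experiments in duplicate.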

Data set [10] addresses T3, Vasopressin V1a receptor. Nature of the data set: Agonist activity at human liver vasopressin V1a receptor expressed in CHO cells assessed as increase in intracellular calcium flux measured for 5 mins by Fluo-4-AM dye based FLIPR assay. The format is functional, cell-based. A digest of the protocol: as §4
Data set [11] has as its target T2, Vasopressin V1b receptor. In words: Antagonist activity at human vasopressin V1b receptor expressed in CHO cells assessed as inhibition of agonist-induced intracellular calcium flux preincubated for 20 mins followed by AVP addition measured for 5 mins by Fluo-4-AM dye based FLIPR assay. The format is functional, cell-based. A digest of the protocol:
as §1

The species entered for data set [12] is Homo sapiens. In words: Selectivity index, ratio of IC50 for human mammary gland oxytocin receptor to IC50 for human liver vasopressin V1a receptor.
Data set [13] concerns the target T5, Vasopressin V2 receptor (Homo sapiens, UniProt P30518). In words: Agonist activity at human kidney vasopressin V2 receptor expressed in CHO cells assessed as increase in intracellular calcium flux measured for 5 mins by Fluo-4-AM dye based FLIPR assay. The format is functional, cell-based. In a few lines:
as §4

Data set [14] is filed under the species Homo sapiens. In words: Selectivity index, ratio of Ki for human mammary gland oxytocin receptor to Ki for human liver vasopressin V1a receptor. In a few lines:
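Ratio of binding Ki from the radioligand displacement assays, calculated as the OTR binding value divided by the V1a value.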

Data set [15] addresses T5, Vasopressin V2 receptor. Nature of the data set: Antagonist activity at human kidney vasopressin V2 receptor expressed in CHO cells assessed as inhibition of agonist-induced intracellular calcium flux preincubated for 20 mins followed by AVP addition measured for 5 mins by Fluo-4-AM dye based FLIPR assay. The format is functional, cell-based. A digest of the protocol: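 CHO cells stably expressing the relevant human receptor, plated 24 h, loaded 60 min with 2 µM Fluo-4-AM and read on FLIPR. IC50 came from a variable-slope single-site competition fit of normalized fluorescence. At least 3 runs in duplicate.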

The target of data set [16] is T5, Vasopressin V2 receptor. In words: Displacement of [3H]AVP from human kidney vasopressin V2 receptor expressed in HEK293 cell membrane after 1 hr by scintillation counting method. The format is cell membranes. In a few lines:
as §2

For data set [17], the species on record is Homo sapiens. In words: Selectivity index, ratio of IC50 for human liver vasopressin V1a receptor to IC50 for human mammary gland oxytocin receptor.
The species named for data set [18] is Homo sapiens. Nature of the data set: Selectivity index, ratio of Ki for human liver vasopressin V1a receptor to Ki for human mammary gland oxytocin receptor. A digest of the protocol: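 Ratio of binding Ki from the radioligand displacement assays, calculated as the strongest AVP receptor subtype binding value divided by the OTR value.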
The nature of data set [19]: Half life in Sherman rat plasma. The format is ADME, cell-free.

Each structure is given as a SMILES string. Starred links: 1 amine or outer side, 2 acyl side, 3 side chain; linkers in the order of their positions; H or OH if unused. Positions of bridges follow the written chain, without caps; N, C: chain ends. Non-standard residues stand in square brackets, D forms with d. Residues, ends and D or L forms follow the SMILES beside them. oXylylene = c1ccc(C[*:2])c(C[*:1])c1; X1 = O=C(CCC[*:2])[*:1]; Mpa = O=C(O)CCS Where only a bound is given, the exact number is not on record here.

T5 sequence (P30518 whole entry): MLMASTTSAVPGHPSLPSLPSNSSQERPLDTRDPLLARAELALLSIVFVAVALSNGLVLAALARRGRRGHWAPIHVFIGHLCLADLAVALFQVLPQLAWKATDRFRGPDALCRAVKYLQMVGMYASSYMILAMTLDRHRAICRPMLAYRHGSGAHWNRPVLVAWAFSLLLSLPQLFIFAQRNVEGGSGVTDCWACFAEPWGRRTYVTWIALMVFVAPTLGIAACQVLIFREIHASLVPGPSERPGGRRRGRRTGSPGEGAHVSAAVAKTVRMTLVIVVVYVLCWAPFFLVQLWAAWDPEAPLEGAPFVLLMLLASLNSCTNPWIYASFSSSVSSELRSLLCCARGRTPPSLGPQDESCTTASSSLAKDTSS

Take `CC[C@H](C)[C@@H]1NC(=O)[C@H](Cc2ccc(O)cc2)NC(=O)CCSCc2cccc(c2)CSC[C@@H](C(=O)N2CCC[C@H]2C(=O)N[C@@H](CC(C)C)C(=O)NCC(N)=O)NC(=O)[C@H](CC(N)=O)NC(=O)[C@H](CCC(N)=O)NC1=O`: in [1], the Stability entry is “Stable”. The IC50 (as a rule, the concentration that gives 50% inhibition) on Oxytocin receptor [2] (cho) is “Not Active”; on Vasopressin V1a receptor [4], 4.4 µM; at Vasopressin V1b receptor [11], “Not Active”. Further, the Ki – broadly, the dissociation constant of the complex between target and ligand, obtained from inhibition or displacement – was above 6 µM at Vasopressin V1b receptor [3], 1.68 µM at Vasopressin V1a receptor [5] and 0.05 µM at Oxytocin receptor [9]. Further, the figures for the EC50 at Oxytocin receptor [6], on Vasopressin V1b receptor [8] and at Vasopressin V1a receptor [10] were 0.034 µM, 2.97 µM and above 20 µM, respectively. Besides, in data set [7], the %max was determined as 75%.

Turning to `CC[C@H](C)[C@@H]1NC(=O)[C@H](Cc2ccc(O)cc2)NC(=O)CCSCc2ccccc2CSC[C@@H](C(=O)N2CCC[C@H]2C(=O)N[C@@H](CC(C)C)C(=O)NCC(N)=O)NC(=O)[C@H](CC(N)=O)NC(=O)[C@H](CCC(N)=O)NC1=O`, the IC50 result at Oxytocin receptor [2] (cho) is “Not Active”; on Vasopressin V1a receptor [4], 0.035 µM; at Vasopressin V1b receptor [11], “Not Active”. Also, the Ki on Vasopressin V1b receptor [3] is above 6 µM; on Vasopressin V1a receptor [5] it was 0.069 µM; at Oxytocin receptor [9], 0.22 µM. For the same compound, the EC50 (commonly the concentration giving half of the maximal effect) was 8.3 µM on Vasopressin V1b receptor [8] and above 20 µM on Vasopressin V1a receptor [10].

With `CC[C@H](C)[C@@H]1NC(=O)[C@H](Cc2ccc(OC)cc2)NC(=O)CCCSC[C@@H](C(=O)N2CCC[C@H]2C(=O)N[C@@H](CC(C)C)C(=O)NCC(N)=O)NC(=O)[C@H](CC(N)=O)NC(=O)[C@H](CCC(N)=O)NC1=O` (Y(Me)IQNCPLG-NH2; linker N-5 via X1), the %max in data set [7] was 45%.

With `CC[C@H](C)[C@@H]1NC(=O)[C@H](Cc2ccc(O)cc2)NC(=O)CCSCc2ccccc2CSC[C@@H](C(=O)N2CCC[C@H]2C(=O)N[C@@H](CCCNC(=N)N)C(=O)NCC(N)=O)NC(=O)[C@H](CC(N)=O)NC(=O)[C@H](CCC(N)=O)NC1=O` ([Mpa]YIQNCPRG-NH2; linker 1-6 via oXylylene), the 50% inhibitory concentration (IC50) on Oxytocin receptor [2] (read-out: IC50) is 1.72 µM; on Vasopressin V1a receptor [4], 0.014 µM; on Vasopressin V2 receptor [15], “Not Active”; on Vasopressin V1b receptor [11], “Not Active”. Also, the Ki is above 6 µM on Vasopressin V1b receptor [3], 0.03 µM at Vasopressin V1a receptor [5], 0.166 µM at Oxytocin receptor [9] and above 6 µM on Vasopressin V2 receptor [16]. For the same compound, the Ratio IC50 turned out to be 123 in the data set listed under Homo sapiens [12] and 0.008 in the data set filed under Homo sapiens [17]. For the same compound, the EC50 at Vasopressin V2 receptor [13] was 18.9 µM; at Oxytocin receptor [6], above 10 µM; at Vasopressin V1b receptor [8] it was 9.26 µM; on Vasopressin V1a receptor [10], above 20 µM. The Ratio Ki in the data set listed under Homo sapiens [14] is 5.5; in the data set listed under Homo sapiens [18], 0.2.

Turning to `CC[C@H](C)[C@@H]1NC(=O)[C@H](Cc2ccc(O)cc2)NC(=O)[C@@H](N)CSSC[C@@H](C(=O)N2CCC[C@H]2C(=O)N[C@@H](CC(C)C)C(=O)NCC(N)=O)NC(=O)[C@H](CC(N)=O)NC(=O)[C@H](CCC(N)=O)NC1=O` [OXYTOCIN], the half-life (commonly how long it takes for the measured level to halve) in data set [19] turned out to be 3 min.

(Values after ChEMBL document CHEMBL4118114 (Bioorg Med Chem, 2018).)
